Test results from ChEMBL document CHEMBL2321652, “Design and synthesis of HIV-1 protease inhibitors for a long-acting injectable drug application” (Bioorg Med Chem Lett, 2013).

Experiments:
[1] = Cytotoxicity against human MT4 cells; assay type: cell-based
[2] = system: Human immunodeficiency virus 1; test: Selectivity ratio of EC50 for Human immunodeficiency virus 1 3B clinical isolate harboring L10I/I13V/M46I/I50V/L63P/L76V protease mutant to EC50 for wild type Human immunodeficiency virus 1 3B; assay type: functional
[3] = system: Human immunodeficiency virus 1; test: Selectivity ratio of EC50 for Human immunodeficiency virus 1 3B clinical isolate harboring L10I/M46I/I64V/I84V/L90M/I93L protease mutant to EC50 for wild type Human immunodeficiency virus 1 3B; assay type: functional
[4] = system: Human immunodeficiency virus 1; test: Antiviral activity against wild type Human immunodeficiency virus 1 3B infected in human MT4 cells assessed as inhibition of viral replication in presence of 50% human serum
[5] = system: Human immunodeficiency virus 1; test: Selectivity ratio of EC50 for Human immunodeficiency virus 1 3B clinical isolate harboring L10I/K20R/M36I/G48V/ I62V/A71V/V82A/I93L protease mutant to EC50 for wild type Human immunodeficiency virus 1 3B; assay type: functional
[6] = system: Human immunodeficiency virus 1; test: Antiviral activity against Human immunodeficiency virus 1 3B clinical isolate harboring L10I/M46I/I64V/I84V/L90M/I93L protease mutant infected in human MT4 cells assessed as inhibition of viral replication; assay type: functional, organism-based
Method in brief: (§1)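 Inhibition of replication in MT4 cells infected with protease-mutant HIV-1 clinical isolates, reported as EC50. Each assay run in quadruplicate. Values are averages of at least two independent experiments, typically three to four. Cytotoxicity (CC50) was measured in parallel in MT4 cells.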

[7] = system: Human immunodeficiency virus 1; test: Antiviral activity against Human immunodeficiency virus 1 3B clinical isolate harboring L10I/K20R/M36I/G48V/ I62V/A71V/V82A/I93L protease mutant infected in human MT4 cells assessed as inhibition of viral replication; assay type: functional, organism-based
Method in brief: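 Each assay run in quadruplicate. Values are averages of at least two independent experiments, typically three to four. Cytotoxicity (CC50) was measured in parallel in MT4 cells.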

[8] = system: Human immunodeficiency virus 1; test: Antiviral activity against wild type Human immunodeficiency virus 1 3B infected in human MT4 cells assessed as inhibition of viral replication; assay type: functional, organism-based
Method in brief: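 EC50 values are averages of at least two independent experiments (typically three to four), each run in quadruplicate. For the serum-shifted line, the same antiviral assay includes 50% human serum, used as a functional measure of plasma protein binding.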

[9] = Plasma clearance in rat at 2 mg/kg, iv; assay type: ADME, organism-based; set-up: dose 2 mg/kg, route intravenous
Method in brief: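 Single intravenous dose of 2 mg/kg in rats. The formulation is typically 1 mg/mL in PEG400/ethanol/saline (70/20/10). Clearance values are averages from two or three animals. High is >3 L/h/kg (>70% liver blood flow) and low is <1.3 L/h/kg (<30%).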

[10] = Drug metabolism in human liver microsomes at 1 uM after 15 mins; assay type: ADME, Microsome; conditions: read-out: Drug metabolism
Method in brief: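 Human liver microsome incubation at 37 °C for 15 min with compound at 1 µM; turnover expressed as percent of compound metabolized.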

[11] = system: Human immunodeficiency virus 1; test: Antiviral activity against Human immunodeficiency virus 1 3B clinical isolate harboring L10I/I13V/M46I/I50V/L63P/L76V protease mutant infected in human MT4 cells assessed as inhibition of viral replication; assay type: functional, organism-based; method in brief: as §1

Row | Compound | CC50 [1] | Ratio EC50 [2] | Ratio EC50 [3] | EC50 [4] | Ratio EC50 [5] | EC50 [6] | EC50 [7] | EC50 [8] | clearance [9] | metabolised at 0.25 h, 1 µM [10] | EC50 [11]
1 | CC(C)CN(C[C@@H](O)[C@H](Cc1ccccc1)NC(=O)O[C@H]1CO[C@H]2OCC[C@H]21)S(=O)(=O)c1ccc(N)cc1 | > 10000 nM | 8 | 2 | 17 nM | <1 | 12 nM | 2.4 nM | – | – | – | –
2 | COC(=O)N[C@H](C(=O)N[C@@H](Cc1ccc(-c2ccc(OC)nc2)cc1)[C@@H](O)C[C@@H](Cc1ccccc1F)C(=O)N[C@H]1c2cccc(F)c2OC[C@H]1O)C(C)(C)C | > 10000 nM | – | – | 6.9 nM | – | – | – | 2.8 nM | 88.3 mL/min/kg | 98% | –
3 | COC(=O)N[C@H](C(=O)N[C@@H](Cc1ccc(-c2ccc(OC)nc2)cc1)[C@@H](O)C[C@@H](Cc1ccccc1F)C(=O)N[C@H]1c2cc(F)cc(Cl)c2OC[C@H]1O)C(C)(C)C | > 10000 nM | – | – | 8.4 nM | – | – | – | 2.6 nM | 31.7 mL/min/kg | 8% | –
4 | COC(=O)N[C@H](C(=O)N[C@@H](Cc1ccc(-c2ccc(OC)nc2)cc1)[C@@H](O)C[C@@H](Cc1ccccc1F)C(=O)N[C@H]1c2cc(Cl)cc(F)c2OC[C@H]1O)C(C)(C)C | > 10000 nM | – | – | 16 nM | – | – | – | 4.1 nM | – | 23% | –
5 | COC(=O)N[C@H](C(=O)N[C@@H](Cc1ccc(-c2ccc(OC)nc2)cc1)[C@@H](O)C[C@@H](Cc1ccccc1F)C(=O)N[C@H]1c2cc(C)ccc2OC[C@H]1O)C(C)(C)C | > 10000 nM | – | – | 7.7 nM | – | – | – | 0.9 nM | 46.7 mL/min/kg | 63% | –
6 | COC(=O)N[C@H](C(=O)N[C@@H](Cc1ccc(-c2ccc(OC)nc2)cc1)[C@@H](O)C[C@@H](Cc1ccccc1F)C(=O)N[C@H]1c2cc(C)cc(F)c2OC[C@H]1O)C(C)(C)C | > 10000 nM | – | – | 9.8 nM | – | – | – | 2.8 nM | 83.3 mL/min/kg | 48% | –
7 | COC(=O)N[C@H](C(=O)N[C@@H](Cc1ccc(-c2ccc(OC)nc2)cc1)[C@@H](O)C[C@@H](Cc1ccccc1F)C(=O)N[C@H]1c2cc(F)cc(C)c2OC[C@H]1O)C(C)(C)C | > 10000 nM | 2 | 3 | 6.8 nM | <1 | 5.4 nM | 1.5 nM | 1.8 nM | 26.7 mL/min/kg | 17% | 3.3 nM
8 | COC(=O)N[C@H](C(=O)N[C@@H](Cc1ccc(-c2ccc(OC)nc2)cc1)[C@@H](O)C[C@@H](Cc1ccccc1F)C(=O)N[C@H]1[C@H](C)CC[C@H]1O)C(C)(C)C | > 10000 nM | – | – | 3.3 nM | – | – | – | 1.1 nM | 78.3 mL/min/kg | 99% | –
9 | COC(=O)N[C@H](C(=O)N[C@@H](Cc1ccc(-c2ccc(OC)nc2)cc1)[C@@H](O)C[C@@H](Cc1ccccc1F)C(=O)N[C@H]1CCCC[C@H]1O)C(C)(C)C | > 10000 nM | – | – | 5.9 nM | – | – | – | 1.8 nM | 86.7 mL/min/kg | 99% | –
10 | COC(=O)N[C@H](C(=O)N[C@@H](Cc1ccc(-c2ccc(N(C)C)nc2)cc1)[C@@H](O)C[C@@H](Cc1ccccc1F)C(=O)N[C@H]1[C@H](C)CCC[C@H]1O)C(C)(C)C | > 10000 nM | – | – | 4.9 nM | – | – | – | 1.1 nM | 93.3 mL/min/kg | 99% | –
11 | COC(=O)N[C@H](C(=O)N[C@@H](Cc1ccc(-c2ccc(OC)nc2)cc1)[C@@H](O)C[C@@H](Cc1ccccc1Cl)C(=O)N[C@H]1[C@H](C)CCC[C@H]1O)C(C)(C)C | > 10000 nM | – | – | 7.1 nM | – | – | – | 1.1 nM | 70 mL/min/kg | 99% | –
12 | COC(=O)N[C@H](C(=O)N[C@@H](Cc1ccc(-c2ccc(OC)nc2)cc1)[C@@H](O)C[C@@H](Cc1cccc(OC(F)(F)F)c1)C(=O)N[C@H]1[C@H](C)CCC[C@H]1O)C(C)(C)C | > 10000 nM | – | – | 3.2 nM | – | – | – | 0.9 nM | 90 mL/min/kg | 94% | –
13 | COC(=O)N[C@H](C(=O)N[C@@H](Cc1ccccc1)[C@@H](O)C[C@@H](Cc1ccccc1)C(=O)N[C@H]1c2ccccc2OC[C@H]1O)C(C)(C)C | > 10000 nM | <1 | 2 | 19 nM | <1 | 19 nM | 7 nM | 10 nM | 66.7 mL/min/kg | 99% | 6 nM
14 | COC(=O)N[C@H](C(=O)N[C@@H](Cc1ccc(-c2ccc(OC)nc2)cc1)[C@@H](O)C[C@@H](Cc1ccccc1F)C(=O)N[C@H]1c2ccccc2OC[C@H]1O)C(C)(C)C | > 10000 nM | – | – | 6.6 nM | – | – | – | 2.5 nM | 96.7 mL/min/kg | 72% | –
15 | COC(=O)N[C@H](C(=O)N[C@@H](Cc1ccc(-c2ccc(OC)nc2)cc1)[C@@H](O)C[C@@H](Cc1ccccc1F)C(=O)N[C@H]1c2cc(Cl)ccc2OC[C@H]1O)C(C)(C)C | > 10000 nM | – | – | 14 nM | – | – | – | 2.7 nM | 7.83 mL/min/kg | 23% | –
16 | COC(=O)N[C@H](C(=O)N[C@@H](Cc1ccc(-c2ccc(OC)nc2)cc1)[C@@H](O)C[C@@H](Cc1ccccc1Cl)C(=O)N[C@H]1c2cc(Cl)ccc2OC[C@H]1O)C(C)(C)C | > 10000 nM | – | – | 13 nM | – | – | – | 3.9 nM | 23.3 mL/min/kg | 5% | –
17 | COC(=O)N[C@H](C(=O)N[C@@H](Cc1ccc(-c2ccc(OC)nc2)cc1)[C@@H](O)C[C@@H](Cc1cccc(OC(F)(F)F)c1)C(=O)N[C@H]1c2cc(Cl)ccc2OC[C@H]1O)C(C)(C)C | > 10000 nM | – | – | 24 nM | – | – | – | 4.2 nM | – | 0% | –
18 | COC(=O)N[C@H](C(=O)N[C@@H](Cc1ccc(-c2ccc(OC)nc2)cc1)[C@@H](O)C[C@@H](Cc1ccccc1F)C(=O)N[C@H]1c2cccc(Cl)c2OC[C@H]1O)C(C)(C)C | > 10000 nM | – | – | 5.3 nM | – | – | – | 2.4 nM | 65 mL/min/kg | 47% | –
19 | COC(=O)N[C@H](C(=O)N[C@@H](Cc1ccc(-c2ccc(OC)nc2)cc1)[C@@H](O)C[C@@H](Cc1ccccc1F)C(=O)N[C@H]1c2cc(F)ccc2OC[C@H]1O)C(C)(C)C | > 10000 nM | – | – | 5.8 nM | – | – | – | 1.2 nM | 35 mL/min/kg | 48% | –
20 | COC(=O)N[C@H](C(=O)N[C@@H](Cc1ccccc1)[C@@H](O)CN(Cc1ccc(-c2ccccn2)cc1)NC(=O)[C@@H](NC(=O)OC)C(C)(C)C)C(C)(C)C [ATAZANAVIR] | > 10000 nM | <1 | 8 | 13 nM | 9 | 57 nM | – | 6.8 nM | – | – | –
21 | Cc1cccc(C)c1OCC(=O)N[C@@H](Cc1ccccc1)[C@@H](O)C[C@H](Cc1ccccc1)NC(=O)[C@H](C(C)C)N1CCCNC1=O [LOPINAVIR] | > 10000 nM | – | – | – | – | – | – | 13 nM | – | – | –
